Data reported in ChEMBL document CHEMBL4354813, “Design, Synthesis, and Pharmacological Evaluation of Potent Positive Allosteric Modulators of the Glucagon-like Peptide-1 Receptor (GLP-1R)” (J Med Chem, 2020).
The source made the active and inactive calls. No cut-off for these calls is given here.

What was measured:
[1] = target: T1, Solute carrier organic anion transporter family member 1B3 (Homo sapiens, UniProt Q9NPD5); assay: Substrate activity at human OATP1B3 expressed in HEK293 cells assessed as increase in compound uptake at 1 uM LC-MS/MS analysis; format: ADME, cell-based; conditions: hek293, 1 µM, TDE = time-dependent effect
T1 sequence (Q9NPD5 whole entry): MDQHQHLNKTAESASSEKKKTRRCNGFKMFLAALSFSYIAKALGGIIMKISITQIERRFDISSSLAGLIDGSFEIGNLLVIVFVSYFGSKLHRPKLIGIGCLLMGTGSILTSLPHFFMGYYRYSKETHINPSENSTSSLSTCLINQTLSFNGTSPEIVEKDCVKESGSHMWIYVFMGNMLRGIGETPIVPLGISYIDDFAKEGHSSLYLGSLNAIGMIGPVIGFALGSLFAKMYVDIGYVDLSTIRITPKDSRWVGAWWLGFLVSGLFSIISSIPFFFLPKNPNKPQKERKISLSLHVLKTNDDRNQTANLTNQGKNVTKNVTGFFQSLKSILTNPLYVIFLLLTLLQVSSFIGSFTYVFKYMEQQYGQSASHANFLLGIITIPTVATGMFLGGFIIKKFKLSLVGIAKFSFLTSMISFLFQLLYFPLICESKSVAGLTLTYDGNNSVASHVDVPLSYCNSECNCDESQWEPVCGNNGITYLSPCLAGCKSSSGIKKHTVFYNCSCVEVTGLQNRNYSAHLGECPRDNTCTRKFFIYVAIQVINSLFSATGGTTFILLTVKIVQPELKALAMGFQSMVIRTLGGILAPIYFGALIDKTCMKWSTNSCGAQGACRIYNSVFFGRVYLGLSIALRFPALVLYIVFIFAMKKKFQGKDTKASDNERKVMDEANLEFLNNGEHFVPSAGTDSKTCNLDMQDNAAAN
Outline: (§1)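 HEK-TR cells overexpressing hOATP1B1 or hOATP1B3, run in parallel with control HEK-TR cells, seeded at 1 x 10⁵ cells/well one day before. Time-dependent uptake of 1 μM compound in HBSS at 37 °C, quadruplicates. Uptake stopped with ice-cold buffer, cells washed, lysed and quantified by LC-MS/MS. Uptake ratio calculated against the control cells.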

[2] = organism: Rattus norvegicus; assay: Inhibition of glucose-stimulated insulin secretion in dispersed rat pancreatic islets at 10 uM incubated for 2 hrs by ELISA; format: functional
Outline: (§2)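 Dispersed islets from male Sprague Dawley rats (collagenase digestion, Histopaque purification, Accutase dispersal, cultured up to 4 days). Pre-incubated 1 h in Krebs-Ringer with 5.6 mM glucose, then 2 h at 37 °C with 15 mM glucose, ±10 nM GLP1(9-36)NH2, ±compound 10 µM, DMSO vehicle; insulin by HTRF ELISA as % of total, n-fold vs control; N≥9.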

[3] = Efflux ratio in human Caco2/TC7 cells at pH 7.4 in presence of 0.5% BSA; format: ADME, cell-based; conditions: Caco-2, pH 7.4
Outline: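 Efflux in Caco-2/TC7 cells under isocratic conditions, pH 7.4 and 0.5% BSA in both compartments, compound 2 µM, with and without cyclosporine A as efflux inhibitor; LC-MS/MS analysis.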

[4] = target: T2, Solute carrier organic anion transporter family member 1B1 (Homo sapiens, UniProt Q9Y6L6); assay: Substrate activity at human OATP1B1 expressed in HEK293 cells assessed as increase in compound uptake at 1 uM LC-MS/MS analysis; format: ADME, cell-based; conditions: hek293, 1 µM, TDE = time-dependent effect; outline: as §1
T2 sequence (Q9Y6L6 whole entry): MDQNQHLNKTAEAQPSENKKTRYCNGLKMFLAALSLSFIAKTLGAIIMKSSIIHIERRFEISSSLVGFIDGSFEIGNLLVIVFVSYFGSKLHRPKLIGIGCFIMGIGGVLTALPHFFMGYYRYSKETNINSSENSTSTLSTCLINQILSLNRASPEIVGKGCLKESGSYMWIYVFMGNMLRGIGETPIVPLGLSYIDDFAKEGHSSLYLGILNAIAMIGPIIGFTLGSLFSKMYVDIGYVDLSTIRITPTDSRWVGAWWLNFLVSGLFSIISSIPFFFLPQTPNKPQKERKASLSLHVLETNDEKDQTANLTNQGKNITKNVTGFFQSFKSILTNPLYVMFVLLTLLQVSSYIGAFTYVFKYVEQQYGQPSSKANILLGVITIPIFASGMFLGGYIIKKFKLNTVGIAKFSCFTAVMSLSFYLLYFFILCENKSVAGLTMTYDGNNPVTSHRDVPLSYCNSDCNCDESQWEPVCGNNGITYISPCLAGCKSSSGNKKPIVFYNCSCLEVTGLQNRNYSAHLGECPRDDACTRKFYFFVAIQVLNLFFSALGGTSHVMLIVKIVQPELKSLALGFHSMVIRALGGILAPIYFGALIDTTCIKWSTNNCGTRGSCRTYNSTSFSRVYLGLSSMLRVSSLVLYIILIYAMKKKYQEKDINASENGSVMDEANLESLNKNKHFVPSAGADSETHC

[5] = organism: Rattus norvegicus; assay: Improvement in 10 nM GLP1(9-36)NH2-mediated glucose-stimulated insulin secretion in dispersed rat pancreatic islets at 10 uM incubated for 2 hrs by ELISA; format: functional; outline: as §2
[6] = tested on: Mus musculus; assay: Suppression of blood glucose concentration in ob/ob C57Bl/6J mouse model of T2DM at 30 mg/kg, po in absence of OATP/MRP2 inhibitor rifampicin and/or GLP1(9-36)NH2 by oral glucose-tolerance test; format: functional, organism-based
Outline: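 Male ob/ob mice aged 10–11 weeks, n=7, randomised on blood glucose and fasted overnight. Rifampicin 60 mg/kg p.o. 2.5 h before the oGTT, compound 30 mg/kg p.o. 1 h before, GLP1(9-36)NH2 i.p. 15 min before, each given as indicated. Glucose 2 g/kg orally. Tail-vein glucose by glucometer at 0, 15, 30, 60 and 90 min.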

[7] = Lipophilicity, logD of the compound at pH 7.4 at 25 degC; format: physicochemical; conditions: buffer
[8] = tested on: Mus musculus; assay: Suppression of blood glucose concentration in 4.5 mg/kg, ip GLP1(9-36)NH2-treated GLP-1R (-/-) C57Bl/6J mouse model at 30 mg/kg, po dosed 1 hrs before test and treated with 60 mg/kg, po OATP/MRP2 inhibitor rifampicin 2.5 hrs prior to oral glucose-tolerance test; format: functional, organism-based
Outline: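 GLP-1R-/- male mice aged 10 weeks, n=6, fasted overnight. Rifampicin 60 mg/kg p.o. 2.5 h before the oGTT, compound p.o. 1 h before, with or without GLP1(9-36)NH2 i.p. 15 min before. Glucose 2 g/kg orally. Tail-vein blood glucose by glucometer at 0, 15, 30, 60 and 90 min.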

[9] = organism: Rattus norvegicus; assay: Improvement in GLP1(9-36)NH2-mediated glucose-stimulated insulin secretion in dispersed rat pancreatic islets at <10 uM incubated for 2 hrs by ELISA; format: functional
Outline: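 Dispersed rat islets pre-incubated 1 h in Krebs-Ringer (5.6 mM glucose), then 2 h at 37 °C at 15 mM glucose with GLP1(9-36)NH2 1, 10 or 100 nM ± compound 1 µM, DMSO vehicle. Supernatant insulin measured by HTRF-based ELISA, expressed as % of total insulin and n-fold vs respective control; N≥9 per condition.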

Compound | Activity [1] | inhibition [2] | efflux ratio [3] | Activity [4] | Activity [5] | Activity [6] | logD [7] | Activity [8] | Activity [9]
CC(C)(C)OC(=O)n1c2c(c3ccccc31)C[C@H]1C(=O)N3C[C@@H](CC(=O)O)C[C@H]3[C@@H]2N1C(=O)CC1CCC(F)(F)CC1 | Tde | inactive | 247 | Tde | Active | inactive | 1.7 | inactive | 
CC(O)CCN1C[C@H]2c3c(c4ccccc4n3C(=O)OC(C)(C)C)C[C@@H](C1=O)N2C(=O)CC1CCC(F)(F)CC1 (some centres undefined) |  |  |  |  |  |  |  |  | Active
